According to ChEMBL document CHEMBL2375244 (J Med Chem, 2013):

What was measured:
CDK2/Cyclin A2 [1] = biological target: T1, CDK2/Cyclin A2 (Homo sapiens, UniProt P24941); experiment: Inhibition of human CDK2/Cyclin A2 using PKTPKKAKKL as substrate by PK/LDH spectrophotometric analysis; assay type: protein-complex assay
CDK2/Cyclin A2 [2] = biological target: T1, CDK2/Cyclin A2; experiment: Inhibition of human CDK2/Cyclin A2 using PKTPKKAKKL as substrate by fluorescence assay; assay type: protein-complex assay
MDA-MB-468 = experiment: Cytotoxicity against human MDA-MB-468 cells after 72 hrs by MTT assay; assay type: functional, cell-based; settings: MDA-MB-468, 72 h
Outline: (§1)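 Cells kept in RPMI or DMEM with 10% FBS at 37 °C, 5% CO₂ and allowed to attach overnight; 72 h with increasing inhibitor concentrations; then 1 mg/mL MTT for 3 h, DMSO solubilisation, OD read at 540 nm. Testis lines had culture conditions adapted to them. Dose-response in triplicate, 9 concentrations between 0.02 and 100 μM, averaged.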

A673 [3] = experiment: Induction of apoptosis in human A673 cells assessed as caspase-3 activation after 24 hrs by luminescence assay; assay type: functional, cell-based; settings: A673, 24 h
Outline: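 Caspase-3/7 activation measured with a Caspase-Glo 3/7 luminescent assay. Cells were plated as for the high-throughput viability assay and exposed for 24 h to serial dilutions. EC50 was obtained from the dose-response.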

BT-549 = experiment: Cytotoxicity against human BT549 cells after 72 hrs by resazurin/resorufin-based fluorescence assay; assay type: functional, cell-based; settings: BT-549, 72 h
Outline: (§2)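 CellTiter-Blue viability: 1200 cells per well seeded, incubated overnight at 37 °C, 5% CO₂; drugs serially diluted 2:3 in medium, four replicate wells per concentration plus four diluent-only control wells; 72 h exposure; resazurin reduction to resorufin read by fluorescence (579 nm ex/584 nm em). IC50 is the average of three data sets, each using nine concentrations between 0.004 μM and 12.5 μM.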

[4] = Cytotoxicity against human RPMI18226 cells after 72 hrs by resazurin/resorufin-based fluorescence assay; assay type: functional, cell-based; settings: RPMI18226, 72 h
SW872 = experiment: Cytotoxicity against human SW872 cells after 72 hrs by resazurin/resorufin-based fluorescence assay; assay type: functional, cell-based; settings: SW872, 72 h
HOS-TE85 = experiment: Cytotoxicity against human MNNG-HOS cells after 72 hrs by resazurin/resorufin-based fluorescence assay; assay type: functional, cell-based; settings: HOS-TE85, 72 h
U-266 = experiment: Cytotoxicity against human U266 cells after 72 hrs by resazurin/resorufin-based fluorescence assay; assay type: functional, cell-based; settings: U-266, 72 h
[5] = Cytotoxicity against human NCI-H929 cells after 72 hrs by resazurin/resorufin-based fluorescence assay; assay type: functional, cell-based; settings: NCI-H929, 72 h
SK-UT-1 = experiment: Cytotoxicity against human SK-UT-1 cells after 72 hrs by resazurin/resorufin-based fluorescence assay; assay type: functional, cell-based; settings: SK-UT-1, 72 h
SK-ES1 = experiment: Cytotoxicity against human SK-ES-1 cells after 72 hrs by resazurin/resorufin-based fluorescence assay; assay type: functional, cell-based; settings: SK-ES1, 72 h
SK-BR-3 = experiment: Cytotoxicity against human SK-BR-3 cells after 72 hrs by resazurin/resorufin-based fluorescence assay; assay type: functional, cell-based; settings: SK-BR-3, 72 h; outline: as §2
MCF7 = experiment: Cytotoxicity against human MCF7 cells after 72 hrs by resazurin/resorufin-based fluorescence assay; assay type: functional, cell-based; settings: MCF7, 72 h
[6] = Cytotoxicity against human MDA-MB-436 cells after 72 hrs by resazurin/resorufin-based fluorescence assay; assay type: functional, cell-based; settings: MDA-MB-436, 72 h
MDA-MB-231 = experiment: Cytotoxicity against human MDA-MB-231 cells after 72 hrs by resazurin/resorufin-based fluorescence assay; assay type: functional, cell-based; settings: MDA-MB-231, 72 h
T47D = experiment: Cytotoxicity against human T47D cells after 72 hrs by resazurin/resorufin-based fluorescence assay; assay type: functional, cell-based
A673 [7] = experiment: Cytotoxicity against human A673 cells after 72 hrs by resazurin/resorufin-based fluorescence assay; assay type: functional, cell-based; settings: A673, 72 h
[8] = Cytotoxicity against mouse GC-1 cells after 72 hrs by MTT assay; assay type: functional, cell-based; settings: GC-1, 72 h; outline: as §1
[9] = Cytotoxicity against mouse TM4 cells after 72 hrs by MTT assay; assay type: functional, cell-based; settings: TM4, 72 h; outline: as §1
[10] = Cytotoxicity against mouse GC-2 cells after 72 hrs by MTT assay; assay type: functional, cell-based; settings: GC-2, 72 h; outline: as §1

Nc1nc(Nc2ccccc2)sc1C(=O)c1cccc([N+](=O)[O-])c1
IC50 (CDK2/Cyclin A2 [1]): 2.2 µM

C=C(C)CNc1nc(N)c(C(=O)c2ccccc2)s1
IC50 (CDK2/Cyclin A2 [1]): 15 µM

NC(=O)c1ccc(Nc2nc(N)c(C(=O)c3cccnc3)s2)cc1
IC50 (CDK2/Cyclin A2 [2]): 0.2 µM

C=CCNc1nc(N)c(C(=O)c2ccncc2)s1
IC50 (CDK2/Cyclin A2 [1]): 49 µM

Nc1nc(Nc2ccc(S(N)(=O)=O)cc2)sc1C(=O)C1CCCCC1
IC50 (CDK2/Cyclin A2 [1]): 3.5 µM

C=CCNc1nc(N)c(C(=O)c2cccnc2)s1
IC50 (CDK2/Cyclin A2 [1]): 3.1 µM

CC(C)Nc1nc(N)c(C(=O)c2cccnc2)s1
IC50 (CDK2/Cyclin A2 [2]): 0.52 µM

Nc1nc(NC2CCCCC2)sc1C(=O)c1cccnc1
IC50 (CDK2/Cyclin A2 [2]): 0.38 µM
IC50 (MDA-MB-468): 3.1 µM

C=CCNc1nc(N)c(C(C)=O)s1
IC50 (CDK2/Cyclin A2 [1]): > 100 µM

COc1cccc2c1C(=O)c1c(O)c3c(c(O)c1C2=O)C[C@@](O)(C(=O)CO)C[C@@H]3O[C@H]1C[C@H](N)[C@H](O)[C@H](C)O1 [DOXORUBICIN]
EC50 (A673 [3]): 0.39 µM
IC50 (BT-549): 0.11 µM
IC50 [4]: 0.27 µM
IC50 (SW872): 0.14 µM
IC50 (HOS-TE85): 0.59 µM
IC50 (U-266): 0.67 µM
IC50 [5]: 0.065 µM
IC50 (SK-UT-1): 0.076 µM
IC50 (SK-ES1): 0.042 µM
IC50 (SK-BR-3): 0.09 µM

CCNc1nc(N)c(C(=O)c2ccccc2)s1
IC50 (CDK2/Cyclin A2 [1]): 17 µM

C=CCNc1nc(N)c(C(=O)c2ccc(F)cc2)s1
IC50 (CDK2/Cyclin A2 [1]): > 100 µM

COc1cccc(C(=O)c2sc(Nc3ccc(S(N)(=O)=O)cc3)nc2N)c1
IC50 (CDK2/Cyclin A2 [2]): 0.1 µM

C=CCNc1nc(N)c(C(=O)c2ccc(OC)cc2)s1
IC50 (CDK2/Cyclin A2 [1]): 35 µM

COc1ccc(C(=O)c2sc(Nc3ccc(S(N)(=O)=O)cc3)nc2N)cc1
IC50 (CDK2/Cyclin A2 [1]): 17 µM

Nc1ccc(C(=O)c2sc(Nc3ccc(S(N)(=O)=O)cc3)nc2N)cc1
IC50 (CDK2/Cyclin A2 [1]): 8.8 µM

Nc1nc(Nc2ccc(S(N)(=O)=O)cc2)sc1C(=O)c1cccc(F)c1
IC50 (CDK2/Cyclin A2 [2]): 0.05 µM
IC50 (BT-549): > 10 µM
IC50 [4]: 6.8 µM
IC50 (SW872): 3.1 µM
IC50 (MCF7): 1.3 µM
IC50 (HOS-TE85): 2.2 µM
IC50 [6]: 1.3 µM
IC50 (U-266): 1.5 µM
IC50 [5]: 1 µM
IC50 (MDA-MB-231): 1.2 µM
IC50 (SK-UT-1): 1.6 µM
IC50 (T47D): 0.98 µM
IC50 (SK-ES1): 1.1 µM
IC50 (A673 [7]): 0.45 µM
IC50 (SK-BR-3): 1.2 µM
IC50 [8]: 6.4 µM
IC50 [9]: 4.8 µM
IC50 [10]: 3.9 µM
IC50 (MDA-MB-468): 0.8 µM

CC(C)Nc1nc(N)c(C(=O)c2ccccc2)s1
IC50 (CDK2/Cyclin A2 [1]): 2 µM

C=CCNc1nc(N)c(C(=O)c2ccc3ccccc3c2)s1
IC50 (CDK2/Cyclin A2 [1]): 5 µM

Cc1ccccc1C(=O)c1sc(Nc2ccc(S(N)(=O)=O)cc2)nc1N
IC50 (CDK2/Cyclin A2 [1]): 4.8 µM

N#Cc1ccc(Nc2nc(N)c(C(=O)c3cccnc3)s2)cc1
IC50 (CDK2/Cyclin A2 [1]): 2.8 µM

CC(C)(C)Nc1nc(N)c(C(=O)c2ccccc2)s1
IC50 (CDK2/Cyclin A2 [1]): > 100 µM

Nc1nc(Nc2cccc(F)c2)sc1C(=O)c1ccccc1
IC50 (CDK2/Cyclin A2 [1]): 5.7 µM

Nc1nc(Nc2ccc(S(N)(=O)=O)cc2)sc1C(=O)c1cccc(Cl)c1
IC50 (CDK2/Cyclin A2 [1]): 15 µM

NC(=O)c1sc(Nc2ccc(S(N)(=O)=O)cc2)nc1N
IC50 (CDK2/Cyclin A2 [1]): 4.8 µM

Nc1nc(Nc2cccc(S(N)(=O)=O)c2)sc1C(=O)c1cccnc1
IC50 (CDK2/Cyclin A2 [1]): 7.8 µM

Nc1nc(Nc2ccc(S(N)(=O)=O)cc2)sc1C(=O)c1ccc(S(N)(=O)=O)cc1
IC50 (CDK2/Cyclin A2 [2]): 0.07 µM
IC50 (BT-549): > 10 µM
IC50 [4]: > 10 µM
IC50 (SW872): > 10 µM
IC50 (MCF7): > 10 µM
IC50 (HOS-TE85): > 10 µM
IC50 [6]: > 10 µM
IC50 (U-266): 7.2 µM
IC50 [5]: > 10 µM
IC50 (MDA-MB-231): > 10 µM
IC50 (SK-UT-1): > 10 µM
IC50 (T47D): 8.7 µM
IC50 (SK-ES1): > 10 µM
IC50 (A673 [7]): > 10 µM
IC50 (SK-BR-3): > 10 µM

CCCNc1nc(N)c(C(=O)c2ccccc2)s1
IC50 (CDK2/Cyclin A2 [1]): 8.9 µM

Nc1nc(Nc2ccc(S(N)(=O)=O)cc2)sc1C(=O)c1ccc([N+](=O)[O-])cc1
IC50 (CDK2/Cyclin A2 [1]): 7.4 µM

Nc1nc(Nc2ccc(S(N)(=O)=O)cc2)sc1C(=O)c1ccccc1
IC50 (CDK2/Cyclin A2 [2]): 0.13 µM
IC50 [8]: 17 µM
IC50 [9]: 9.1 µM
IC50 [10]: 6.1 µM

Nc1nc(Nc2ccccc2)sc1C(=O)c1ccc(F)cc1
IC50 [8]: 16 µM
IC50 [9]: 14 µM
IC50 [10]: 17 µM
IC50 (CDK2/Cyclin A2 [1]): 1.4 µM

COc1cccc(C(=O)c2sc(Nc3ccccc3)nc2N)c1
IC50 (CDK2/Cyclin A2 [1]): 3.1 µM
